Among the data in ChEMBL document CHEMBL1149647, “Structure-based design of TACE selective inhibitors: manipulations in the S1'-S3' pocket” (Bioorg Med Chem, 2007) are IC50, Selectivity ratio and inhibition in vivo values, retold here.

In general, pIC50 refers to the IC50 on a negative log10 scale, so that one unit is a factor of ten. As usually defined, the inhibition in vivo is the relative decrease from the control value, in per cent. The low end stands for little suppression, the high end for strong suppression.

For experiment [1], the target named is 72 kDa type IV collagenase (Homo sapiens, UniProt P08253). Put plainly: Inhibition of human recombinant MMP2. Summed up: (§1)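 Enzyme potency is expressed as IC50 in nM, reported as average ± SD.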
Experiment [2] deals with T1, Disintegrin and metalloproteinase domain-containing protein 17 (Homo sapiens, UniProt P78536). As to the kind of experiment: Inhibition of human TACE in human whole blood.
In experiment [3] the target is T1, Disintegrin and metalloproteinase domain-containing protein 17. As to the kind of experiment: Inhibition of human TACE expressed in CHO cells by FRET assay. It is filed as cell-based.
A further experiment deals with Collagenase 3 (Homo sapiens, UniProt P45452). Put plainly: Inhibition of human recombinant MMP13. A digest of the protocol: as §1
The species entered for experiment [4] is Homo sapiens. As to the kind of experiment: Selectivity for TACE over MMP13.
Experiment [5] addresses Matrix metalloproteinase-14 (Homo sapiens, UniProt P50281). As to the kind of experiment: Inhibition of human recombinant MMP14.
The species entered for experiment [6] is Homo sapiens. Put plainly: Selectivity for TACE over MMP2.
The next experiment relates to Mus musculus. Put plainly: Inhibition of LPS-induced TNFalpha production in BALB/CJ mouse at 25 mg/kg, po after 90 mins. It is filed as functional. The conditions noted are these: 1.5 h.

SMILES strings stand for the structures. pIC50: −log10 of the molar value. A value given as a limit tells only on which side of the number the result lay.

Sequence of 72 kDa type IV collagenase (P08253 whole entry, the tested form may be a part): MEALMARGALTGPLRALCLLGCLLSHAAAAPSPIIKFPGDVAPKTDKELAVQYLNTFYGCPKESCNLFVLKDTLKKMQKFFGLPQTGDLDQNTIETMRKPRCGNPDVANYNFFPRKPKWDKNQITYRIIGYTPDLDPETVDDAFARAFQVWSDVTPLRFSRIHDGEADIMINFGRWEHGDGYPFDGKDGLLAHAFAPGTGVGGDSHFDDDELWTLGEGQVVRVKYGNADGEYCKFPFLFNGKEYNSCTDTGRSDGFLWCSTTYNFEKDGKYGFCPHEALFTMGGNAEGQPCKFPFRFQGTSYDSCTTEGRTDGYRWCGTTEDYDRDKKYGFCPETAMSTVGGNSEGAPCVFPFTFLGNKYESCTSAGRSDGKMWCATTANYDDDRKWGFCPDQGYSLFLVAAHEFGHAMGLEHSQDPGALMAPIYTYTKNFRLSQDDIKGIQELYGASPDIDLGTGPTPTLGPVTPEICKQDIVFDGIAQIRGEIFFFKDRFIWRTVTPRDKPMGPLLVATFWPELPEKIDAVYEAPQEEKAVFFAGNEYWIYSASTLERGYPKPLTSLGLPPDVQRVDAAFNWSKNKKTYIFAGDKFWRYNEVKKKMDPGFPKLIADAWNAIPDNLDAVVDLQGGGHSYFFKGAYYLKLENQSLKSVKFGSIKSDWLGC
T1 sequence (P78536 whole entry, the tested form may be a part): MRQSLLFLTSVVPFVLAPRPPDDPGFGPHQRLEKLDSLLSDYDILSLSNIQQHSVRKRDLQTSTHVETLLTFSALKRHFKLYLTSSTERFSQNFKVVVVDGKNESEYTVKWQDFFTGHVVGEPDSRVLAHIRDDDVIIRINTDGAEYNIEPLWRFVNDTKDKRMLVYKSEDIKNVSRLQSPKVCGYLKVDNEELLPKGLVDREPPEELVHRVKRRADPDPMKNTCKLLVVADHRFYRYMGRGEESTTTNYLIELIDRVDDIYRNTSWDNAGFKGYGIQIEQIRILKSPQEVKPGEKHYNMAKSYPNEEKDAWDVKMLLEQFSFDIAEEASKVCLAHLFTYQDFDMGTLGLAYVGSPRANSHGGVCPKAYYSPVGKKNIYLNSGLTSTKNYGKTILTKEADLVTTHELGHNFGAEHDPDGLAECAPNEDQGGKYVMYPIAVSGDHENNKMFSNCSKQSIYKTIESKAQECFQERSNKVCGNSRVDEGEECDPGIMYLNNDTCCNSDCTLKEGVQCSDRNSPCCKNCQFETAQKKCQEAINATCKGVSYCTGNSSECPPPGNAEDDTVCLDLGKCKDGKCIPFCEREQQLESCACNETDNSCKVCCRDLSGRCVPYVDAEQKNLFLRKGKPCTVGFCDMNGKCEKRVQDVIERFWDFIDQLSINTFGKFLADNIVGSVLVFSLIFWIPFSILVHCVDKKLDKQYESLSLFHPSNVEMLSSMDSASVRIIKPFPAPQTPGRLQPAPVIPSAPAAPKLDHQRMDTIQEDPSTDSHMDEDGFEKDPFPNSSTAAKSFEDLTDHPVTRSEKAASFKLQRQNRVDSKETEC

Consider `CC#CCNc1ccc(S(=O)(=O)N2CCSC(C)(C)[C@@H]2C(=O)NO)cc1`, for which the pIC50 was 7.25 in experiment [1], 5.46 in experiment [2], 8.64 in experiment [3] and 7.52 on Collagenase 3.

In the case of `CC#CCNc1ccc(S(=O)(=O)CC2(C(=O)NO)CCN(C(=O)c3ccccc3C)CC2)cc1`, the Selectivity ratio in the experiment filed under Homo sapiens [4] was determined as 499. Further, the pIC50 is 7.34 in experiment [1]; 5.32 in experiment [2]; 6.00 in experiment [5]; 8.60 in experiment [3]; 6.23 on Collagenase 3.

In the case of `CC#CCNc1ccc(S(=O)(=O)CC2(C(=O)NO)CCN(C(=O)OC(C)(C)C)CC2)cc1`, the Selectivity ratio in the experiment filed under Homo sapiens [4] is greater than 400. The pIC50 in experiment [1] is 6.92; in experiment [2] it was 4.80; in experiment [5], 5.63; in experiment [3], 8.80.

Take `CC#CCNc1ccc(S(=O)(=O)CC2(C(=O)NO)CCN(Cc3ccncc3)CC2)cc1`: the negative logarithm of the IC50 (pIC50) in experiment [1] is 5.82; in experiment [2] it was 5.14; in experiment [5], 5.36; in experiment [3], 8.19; at Collagenase 3, 5.16.

In the case of `CC#CCNc1ccc(S(=O)(=O)CC2(C(=O)NO)CCNCC2)cc1`, the pIC50 in experiment [3] is 7.19.

Regarding `CC#CCOc1ccc(S(=O)(=O)CC2(C(=O)NO)CCN(C(=O)OC(C)(C)C)CC2)cc1`, the pIC50 in experiment [2] is 4.85; in experiment [3], 8.70; at Collagenase 3, 6.87.

On to `CC(C)(C)OC(=O)N1CCC(CS(=O)(=O)c2ccc(NCC#CCO)cc2)(C(=O)NO)CC1`, for which the pIC50 in experiment [1] is 6.48; in experiment [2], 4.60; in experiment [3], 8.00; on Collagenase 3, 5.98.

For the compound `CC#CCOc1ccc(S(=O)(=O)N2CCSC(C)(C)[C@@H]2C(=O)NO)cc1`, the pIC50 in experiment [2] was 6.52.

Consider `CC#CCNc1ccc(S(=O)(=O)CC2(C(=O)NO)CCN(C(=O)N(CC)CC)CC2)cc1`, for which, in the experiment listed under Homo sapiens [4], the Selectivity ratio was greater than 750. Further, the pIC50 in experiment [1] was 6.67; in experiment [2], 5.19; in experiment [5] it was 5.44; in experiment [3] it was greater than 9.00; on Collagenase 3 it was 6.11.

On to `CC#CC(C)Oc1ccc(S(=O)(=O)CC2(C(=O)NO)CCN(S(=O)(=O)C(C)C)CC2)cc1` (stereo not given), for which the Selectivity ratio in the experiment filed under Homo sapiens [4] worked out at 720; in the experiment listed under Homo sapiens [6] it was 1000. Besides, the pIC50 in experiment [1] was 5.38; in experiment [2], 4.51; in experiment [3], 8.40; at Collagenase 3 it was 5.54.

As to `CC#CCNc1ccc(S(=O)(=O)CC2(C(=O)NO)CCN(S(=O)(=O)C(C)C)CC2)cc1`, the negative logarithm of the IC50 (pIC50) in experiment [1] was 7.01; in experiment [2], 5.30; in experiment [3], 8.70; on Collagenase 3 it was 5.68.

With `CC#CCNc1ccc(S(=O)(=O)CC2(C(=O)NO)CCN(C(=O)C(C)CC)CC2)cc1` (stereo not given), the pIC50 in experiment [1] is 5.88; in experiment [2], 5.31; in experiment [5], 5.15; in experiment [3] it was 8.46; on Collagenase 3, 5.61.

`CC#CC(C)(C)Oc1ccc(S(=O)(=O)CC2(C(=O)NO)CCN(S(=O)(=O)C(C)C)CC2)cc1`: the pIC50 in experiment [1] was less than 5.78; in experiment [2], less than 4.30; in experiment [3] it was 7.57; on Collagenase 3, 4.92.

Consider `CC#CCN(C)c1ccc(S(=O)(=O)CC2(C(=O)NO)CCN(C(=O)OC(C)(C)C)CC2)cc1`, for which the results for the pIC50 (in experiment [2]; in experiment [3]; at Collagenase 3) were less than 4.30, 8.48 and 5.80, respectively.

As for `CC#CCNc1ccc(S(=O)(=O)CC2(C(=O)NO)CCN(C(=O)C(C)C)CC2)cc1`, the negative logarithm of the IC50 (pIC50) in experiment [1] was 6.29; in experiment [2] it was 5.44; in experiment [5], 5.31; in experiment [3], 8.64; on Collagenase 3, 5.49. Moreover, at 25 mg/kg the inhibition in vivo in the experiment on Mus musculus was 72%.

`CC#CCOc1ccc(S(=O)(=O)CC2(C(=O)NO)CCN(S(=O)(=O)C(C)C)CC2)cc1`: the Selectivity ratio in the experiment filed under Homo sapiens [4] came to 52; in the experiment listed under Homo sapiens [6], 93. In addition, the pIC50 was 6.55 in experiment [1]; 5.82 in experiment [2]; 5.44 in experiment [5]; 8.52 in experiment [3]; 6.80 on Collagenase 3.
